Rows were chosen to be rich in hits. Some 6.9% of all compounds tested hit in one or more screens of this group.
Calb biofilm kill: clotrimazole potentiators killing Candida biofilms, primary screen, with clotrimazole, Alamar Blue; C. albicans biofilm + clotrimazole; inhibition, % at 6 µM; 0.14% of 85,000 active; AID 834, 2007;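 active = inhibition above 20%; inactive = inhibition below 20%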;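 also: preformed 24 hr biofilms exposed to compound for 48 hr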
Pyk2 oligo antag: antagonists of Pyk2 self-association, primary screen, Q293 cells, FERM NanoBiT luminescence, HTS | Protein-tyrosine kinase 2-beta (Homo sapiens), Q14289 | active compounds read low | z-score (the deposit names both 25 µM and 10 µM) | 0.83% of 99,000 active;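 active = Z-score of -3 or lower, scaled per plate to the spread of control and sample wells; inactive = z-score above -3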;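 also: negative z-score means lost luminescence so less FERM oligomerization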
Target sequence (Q14289 whole entry, looked up): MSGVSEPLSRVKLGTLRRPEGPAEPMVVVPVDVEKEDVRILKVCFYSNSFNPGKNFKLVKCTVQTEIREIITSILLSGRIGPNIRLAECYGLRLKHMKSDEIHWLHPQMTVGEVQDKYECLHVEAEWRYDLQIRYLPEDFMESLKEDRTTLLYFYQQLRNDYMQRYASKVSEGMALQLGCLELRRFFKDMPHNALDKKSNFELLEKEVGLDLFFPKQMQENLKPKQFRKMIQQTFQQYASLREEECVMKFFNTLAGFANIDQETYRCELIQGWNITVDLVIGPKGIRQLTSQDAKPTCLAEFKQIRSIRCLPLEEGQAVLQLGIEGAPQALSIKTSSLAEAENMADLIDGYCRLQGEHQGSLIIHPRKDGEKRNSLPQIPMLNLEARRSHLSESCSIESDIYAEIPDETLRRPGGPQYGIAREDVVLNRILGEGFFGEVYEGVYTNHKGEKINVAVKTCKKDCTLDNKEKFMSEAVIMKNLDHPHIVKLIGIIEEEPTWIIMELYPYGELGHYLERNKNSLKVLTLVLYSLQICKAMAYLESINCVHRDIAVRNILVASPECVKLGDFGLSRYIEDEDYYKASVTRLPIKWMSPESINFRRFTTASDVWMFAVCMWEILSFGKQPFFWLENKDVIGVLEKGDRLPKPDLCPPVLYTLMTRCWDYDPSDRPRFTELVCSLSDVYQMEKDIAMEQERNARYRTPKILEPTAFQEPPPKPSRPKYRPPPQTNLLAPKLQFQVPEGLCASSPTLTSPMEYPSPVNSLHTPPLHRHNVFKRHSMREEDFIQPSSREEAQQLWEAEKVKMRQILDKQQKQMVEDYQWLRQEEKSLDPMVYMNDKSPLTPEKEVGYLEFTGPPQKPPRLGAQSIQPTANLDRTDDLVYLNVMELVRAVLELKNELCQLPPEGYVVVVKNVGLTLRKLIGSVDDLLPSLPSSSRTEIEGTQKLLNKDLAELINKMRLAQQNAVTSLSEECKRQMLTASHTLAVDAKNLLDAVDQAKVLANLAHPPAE
PostGolgi yeast: phenotypic screen on post-Golgi transport, primary screen; 0.9% of 98,000 active; post-Golgi transport phenotypic cell assay; inhibition, % at 10 µM;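 also: yeast cells grown in 1536-well plates; yeast grown about 18 h at 30C before absorbance read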
Ecoli tolC: growth inhibitors of E. coli tolC mutant, primary screen, strain BW25113 ΔtolC::kan, 384-well; OD615; growth inhibition, % at 10 µM (by protocol); 2.2% of 65,000 active;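 active = growth inhibition at or above a cutoff equal to the mean over every tested compound plus 3 SD, cut at about 60% in these data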;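 also: growth measured after 20 h incubation at 37 °C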
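Test system: E. coli BW25113 ΔtolC::kan bacteria; incubation: 37 °C, 20 h exposure; medium: LB broth supplemented with 50 µg/mL kanamycin; read-out basis: percent growth inhibition; signal: A615 absorbance measurement; compound: 10 µM final, single dose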
PostGolgi ctrl: growth inhibition of yeast control strain, primary screen, counter-screen for post-Golgi transport modulator project. efflux-deficient yeast background strain, growth absorbance A615, 16 h. inhibition, % at 10 µM. 5% of 98,000 active. AID 738, 2007
FAK blocker: FAK kinase inhibitors, primary screen, biochemical; biochemical FAK kinase activity assay; inhibition, %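 (tested at 7 µM)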; 0.84% of 97,000 active; in the data active = inhibition above about 19%
Large screens that a line does not name were inactive. Rule as the data show it, unless noted: active = inhibition above about 30%; inactive = the rest.

Cc1cccc(C)c1NC(=O)c1ccc(-c2ccc(Cl)cc2Cl)o1	PostGolgi ctrl 46 (no result: Ecoli tolC)
Cc1ccc(S(=O)(=O)c2c(C)nn(C(C)(C)C)c2OC(=O)c2ccco2)cc1	none
COc1cccc(-c2nc(-c3ccccc3)no2)c1	Ecoli tolC 99
Cc1ccc(-c2cccc(NC(=O)C3C(C(=O)O)[C@@H]4C=C[C@H]3C4)c2)o1 (stereo partly specified)	none
Oc1c(CN2CCCCC2)cc(Br)c2cccnc12	Ecoli tolC 100 (no result: Calb biofilm kill)
COC(=O)c1ccccc1NC(=O)CNc1cc(Cl)ccc1N1CCOCC1	PostGolgi ctrl 34.5
CCOC(=O)N1CCN(c2nc(-c3ccc(F)cc3)cs2)CC1	Ecoli tolC 92
c1coc(CN(Cc2cccs2)Cc2nnnn2C2CCCCC2)c1	Ecoli tolC 95
COc1ccc(C(=O)N2c3ccccc3C(=O)OC2c2ccc3c(c2)OCO3)cc1 (stereo unspecified)	none (no result: Calb biofilm kill, Ecoli tolC)
CC(=O)N(CCC(c1ccccc1)c1ccco1)Cc1cccs1 (stereo unspecified)	none (no result: Ecoli tolC)
Cc1[nH]nc2c1C1(CCN(C(=O)c3ccccc3)CC1)C(C#N)=C(N)O2	none (no result: Calb biofilm kill)
CCCCOC(=O)c1ccc(NC(=O)Nc2ccc(OC)c(OC)c2)cc1	none (no result: Ecoli tolC)
Cc1ccc(NC(=O)Cn2cccc2)cc1Cl	none
O=C(Nc1ccncc1)c1ccc(F)cc1	none (no result: Ecoli tolC)
COc1ccc(N(C(=O)c2ccco2)S(=O)(=O)c2ccccc2)cc1	none (no result: Calb biofilm kill, Ecoli tolC)
CN1CCN(C(=O)c2c(NC(=O)c3ccco3)sc3c2CCC(C(C)(C)C)C3)CC1 (stereo unspecified)	Pyk2 oligo antag -4.6
O=S(=O)(C=C(c1ccccc1)c1ccccc1)c1ccccc1	PostGolgi ctrl 36 (no result: Calb biofilm kill, Ecoli tolC)
Cc1cc(Cl)ccc1OC(C)C(=O)N1CCCN(C(=O)C(C)Oc2ccc(Cl)cc2C)CC1 (stereo unspecified)	PostGolgi ctrl 44.4 (no result: Calb biofilm kill, Ecoli tolC)
CCCS(=O)(=O)N1CCCC(C(=O)NCCN(CC)CC)C1 (stereo unspecified)	PostGolgi ctrl 33
CCCCCn1c(CN2CCN(c3cccc(Cl)c3)CC2)nc2c1c(=O)[nH]c(=O)n2C	PostGolgi ctrl 45
COC(=O)c1cc2sccc2n1CC(=O)Nc1cccc(SC)c1	Pyk2 oligo antag -3.6 (no result: FAK blocker)
NC(=O)NCC12CC3CC(CC(C3)C1)C2	none
CCC(=O)NC(=S)N1CCN(c2ccc([N+](=O)[O-])cc2Cl)CC1	none (no result: Calb biofilm kill, Ecoli tolC)
Cc1cc(N2CCN(c3ccccc3)CC2)nc(NCc2ccccc2)n1	PostGolgi ctrl 47
CC(C)CCn1c(N2CCN(c3cccc(Cl)c3)CC2)nc2c1c(=O)[nH]c(=O)n2C	PostGolgi ctrl 35 (no result: Calb biofilm kill, FAK blocker)
O=C(Nc1ccc(S(=O)(=O)N2CCc3ccccc32)cc1)c1ccco1	PostGolgi ctrl 44 (no result: Calb biofilm kill)
O=C(O)CCCC(=O)N1CCc2cc(S(=O)(=O)N3CCc4ccccc43)ccc21	Ecoli tolC 75 (no result: Pyk2 oligo antag)
CCC(C)NS(=O)(=O)c1ccc(OCC(=O)NCc2ccco2)cc1 (stereo unspecified)	none
Cc1ccccc1-c1cc(C(=O)Nc2sc(C)c(C)c2C(N)=O)c2ccccc2n1	PostGolgi ctrl 39 (no result: Calb biofilm kill, Ecoli tolC)
COc1ccc(CCNS(=O)(=O)c2ccccc2)cc1OC	none
O=C(NC(=S)N1CCCCC1)C12CC3CC(CC(C3)C1)C2	PostGolgi ctrl 33 (no result: Calb biofilm kill, Ecoli tolC)
CCCCC1CC1C(=O)Nc1ccc(OC)c(OC)c1 (stereo unspecified)	PostGolgi ctrl 37 (no result: FAK blocker)
CCOC(=O)c1ccccc1NC(=O)c1nc2nccc(C)n2n1	PostGolgi ctrl 40 (no result: Ecoli tolC)
N#CCC(CNc1ncc(C(F)(F)F)cc1Cl)OC(=O)c1c(F)cccc1F (stereo unspecified)	none (no result: Calb biofilm kill, PostGolgi yeast, Ecoli tolC, PostGolgi ctrl)
CCC(C)NS(=O)(=O)c1ccc(NC(C)=O)cc1 (stereo unspecified)	none (no result: PostGolgi yeast, Ecoli tolC, PostGolgi ctrl)
CCNc1nc(CC)nc2c1oc1ccccc12	none
Cc1ccc(OCCn2cc(C(=S)N3CCCC3)c3ccccc32)cc1C	PostGolgi ctrl 31 (no result: Calb biofilm kill, Ecoli tolC)
O=C1CN(C(=O)c2ccc(Br)o2)C(c2ccccc2)c2cc(Br)ccc2N1 (stereo unspecified)	none (no result: Pyk2 oligo antag)
CCCCOCCCNC(=O)c1cccs1	none
COc1cccc(C(=O)Nc2cccc(SC)c2)c1	PostGolgi ctrl 30
O=S(=O)(CCSc1nc2ccccc2o1)c1nc2ccccc2s1	Pyk2 oligo antag -3.1, PostGolgi ctrl 61
O=C(Nc1ccccc1Oc1ccccc1)c1ccc(Br)o1	PostGolgi ctrl 51
CCCn1c(-c2cccs2)nc2nc3ccccc3nc21	none (no result: Ecoli tolC)
Cc1ccccc1NC(=O)c1ccc(-c2ccc(Cl)cc2Cl)o1	PostGolgi ctrl 54 (no result: Ecoli tolC)
CCN1CCN(c2cc(C)c3cc(NC(=O)c4ccc(OC)c(OC)c4)ccc3n2)CC1	none (no result: Pyk2 oligo antag, Ecoli tolC)
CCOc1nc(NCc2ccco2)nc(Nc2ccc(OC)cc2)n1	none
CCOc1cc(C)c(S(=O)(=O)Nc2ccc(F)cc2)cc1C	PostGolgi ctrl 52 (no result: Ecoli tolC)
Cc1ccc(NC(=O)N/C=C/c2ccc(Cl)cc2)cc1	PostGolgi ctrl 31 (no result: Calb biofilm kill, Ecoli tolC)
COc1cc(-c2nc(-c3cccc(C)c3)no2)cc(OC)c1OC	Ecoli tolC 67 (no result: PostGolgi yeast, PostGolgi ctrl)
COCCn1nnnc1C(C(C)C)N(Cc1ccccc1)Cc1cc2cc(OC)ccc2[nH]c1=O (stereo unspecified)	Ecoli tolC 76 (no result: FAK blocker)
Cc1n[nH]c(C)c1N1C(=O)c2cccc3c(Br)ccc(c23)C1=O	none (no result: PostGolgi yeast, Ecoli tolC, PostGolgi ctrl)
CN1/C(=C\C(=O)c2cccs2)Sc2ccccc21	Ecoli tolC 68
Cn1cc(S(=O)(=O)N2CCN(C(=O)c3ccco3)CC2)c(=O)n(C)c1=O	Calb biofilm kill 20 (no result: Pyk2 oligo antag)
Cc1cnc(C(=O)Nc2nccs2)cn1	none (no result: Ecoli tolC)
S=C(Nc1ccc(Cl)cc1)NC1CC2CCCC(C1)N2C1CC1 (stereo unspecified)	none (no result: Calb biofilm kill, Ecoli tolC)
CCOC(=O)C1=C(N)N2C(=O)C(C)SC2=C(C(=O)OC)C1c1ccccc1OC (stereo unspecified)	PostGolgi yeast 110, PostGolgi ctrl 75
O=C(Nc1ccc2c(c1)OCO2)C1CCN(c2ccc(S(=O)(=O)N3CCOCC3)cc2)CC1	none (no result: FAK blocker)
Clc1cccc(-c2ccc(/C=N/n3cnnc3)o2)c1	none (no result: FAK blocker)
CC(=O)Cc1ccccc1OCC(=O)O	none
Cc1ccc(NC2=C/C(=N\S(=O)(=O)c3cccs3)c3ccccc3C2=O)c(C)c1	Pyk2 oligo antag -3.7, FAK blocker 41 (no result: PostGolgi yeast, Ecoli tolC, PostGolgi ctrl)
COc1ccc(/C=N/NC(=O)c2cccc([N+](=O)[O-])c2)cc1OC(=O)c1ccc(C)cc1	none (no result: Calb biofilm kill, Ecoli tolC)
Cc1cccc(CCNC(=O)C2CCN(S(=O)(=O)c3cccc4nsnc34)CC2)c1	none (no result: Ecoli tolC)
O=C(NCc1ccc2c(c1)OCO2)c1ccc(CS(=O)(=O)c2cccc(C(F)(F)F)c2)o1	PostGolgi yeast 96 (no result: Calb biofilm kill)
COc1ccc(OC)c(C2C3=C(N=C4SCC(=O)N42)c2ccccc2CC3)c1 (stereo unspecified)	none
